SUMO1-SIM PPI = modulators of human SUMO1-mediated protein-protein interactions; 0.33% of 360,000 active; SUMO1 binding to a labelled peptide, TR-FRET, 1 h; inhibition, % at 20 µM; P63165; in the data active = inhibition above about 37%
Target sequence (P63165 whole entry, looked up): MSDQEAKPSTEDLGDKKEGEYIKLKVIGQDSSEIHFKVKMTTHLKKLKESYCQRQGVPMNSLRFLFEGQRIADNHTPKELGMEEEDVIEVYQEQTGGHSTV
DNMT1 inh = blocks human DNA methyltransferase DNMT1; P26358; DNMT1 molecular beacon, Hinp1I cleavage, fluorescence; inhibition (reported as % activation of signal), % at 10 µM; 0.83% of 360,000 active; AID 588458; in the data active = inhibition above about 50%
LMPTP block = blocks human LMPTP phosphatase | recombinant LMPTP-A, OMFP fluorogenic substrate, fluorescence intensity | inhibition, % at 20 µM | 0.22% of 360,000 active;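 active = compounds that cut the enzyme signal by at least half of the control window in the single-dose screen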;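 note: plate controls were DMSO wells with enzyme plus substrate for no effect and substrate without enzyme for full effect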
Target sequence (P24666 whole entry, looked up): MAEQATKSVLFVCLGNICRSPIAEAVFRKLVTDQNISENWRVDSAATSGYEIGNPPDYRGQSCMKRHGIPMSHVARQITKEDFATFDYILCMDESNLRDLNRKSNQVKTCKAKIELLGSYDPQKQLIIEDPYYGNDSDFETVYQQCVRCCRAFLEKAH
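Assay system: LMPTP-A, protein tyrosine phosphatase of low molecular weight / Medium: pH 6.0 Bis-Tris buffer with DTT and Triton X-100 / Schedule: 50 min enzyme reaction at room temperature, protected from light / Measured by: endpoint fluorescence intensity from OMFP dephosphorylation / Read-out basis: % inhibition relative to no-enzyme and uninhibited control wells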
Scp1 inh = blocks human Scp-1 phosphatase activity; Q9GZU7; AID 493091; Recombinant Scp1, phosphopeptide, malachite green phosphate absorbance; inhibition, % at 20 µM; 0.88% of 340,000 active;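 active = inhibition above about 50% at 20 µM, limit read from the data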;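 note: plate controls were DMSO wells with enzyme for no effect and wells lacking enzyme for full effect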
Target sequence (Q9GZU7 76-261 limits assumed): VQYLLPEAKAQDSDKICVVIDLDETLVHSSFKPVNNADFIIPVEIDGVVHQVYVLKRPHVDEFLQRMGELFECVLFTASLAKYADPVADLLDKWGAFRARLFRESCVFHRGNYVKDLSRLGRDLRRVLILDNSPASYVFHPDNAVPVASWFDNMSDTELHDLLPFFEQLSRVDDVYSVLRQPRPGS
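Test system: SCP-1 catalytic domain; Buffer or medium: Acidic Tris acetate buffer with magnesium and detergent; Also added: Phosphorylated 17-residue peptide substrate; Compound: single 20 µM dose, 1% DMSO; Schedule: enzyme reaction 45 min at room temperature, colour 5 min, stabilisation 30 min; Signal: Phosphate-binding colour reagent, absorbance read at 630 nm.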
STEP block = blocks human striatal-enriched tyrosine phosphatase; P54829; recombinant STEP, OMFP fluorogenic substrate, fluorescence; inhibition, % at 20 µM; 0.25% of 360,000 active;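 active = inhibition at 20 µM, scaled per plate between control wells, above about 37%, limit read from the data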;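 note: 0% = DMSO with enzyme and substrate and 100% = substrate only without enzyme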
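Assay system: isolated STEP enzyme. Buffer or medium: pH 6.0 Bis-Tris with DTT and Tween 20. Also added: fluorogenic phosphatase substrate OMFP at 25 µM final. Dosing: 20 µM, 1% DMSO. Timing: 20 min reaction, room temperature, in the dark. Measured by: fluorescence intensity, excitation 480 nm, emission 540 nm. Evaluation: normalized % inhibition.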
Scp1 confirm = confirmation of human Scp-1 phosphatase inhibitors. shares compounds with Scp1 inh. recombinant SCP-1 catalytic domain, phosphate release, malachite green absorbance. inhibition, % at 20 µM. 61% of 2,500 active. AID 540281;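 note: plate controls were DMSO with enzyme for no effect and buffer wells lacking enzyme for full effect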
Scp-1 MG ctr = counter-screen for Scp-1 inhibitors: colorimetric interference | shares compounds with Scp1 inh | Colorimetric interference counterscreen, malachite green absorbance 630 nm | apparent inhibition (interference), % at 20 µM | 2,500 tested, under 10 active;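 note: compounds added after enzyme reaction finished so only phosphate colour detection is probed; plate controls were DMSO wells with completed Scp-1 reaction for no effect and substrate wells lacking enzyme for full effect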
Scp-1 Tm shift = binds human Scp-1, shifting its melting temperature; thermal shift relative to vanadate control, % at 40 µM; 25% of 1,500 active; shares compounds with Scp1 inh; AID 540329; Recombinant SCP1, Sypro Orange thermal shift Tm;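 active = substances whose mean melting-temperature shift, as a percentage of the reference inhibitor's shift, reaches about 5.3%, limit read from the data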;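 note: 0% = Tm of DMSO wells and 100% = Tm with sodium orthovanadate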
The depositor's hits bear a star; / = no result given. Most compounds without a hit are left out; they make up all but 1.7% or so of the library.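 Rule for the calls, unless noted: active = inhibition of at least 30% at 20 µM; inactive = the rest.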

SMILES	SUMO1-SIM PPI	DNMT1 inh	LMPTP block	Scp1 inh	STEP block	Scp1 confirm	Scp-1 MG ctr	others
COc1ccc(C(=O)CCC(=O)Nc2cc(Cl)c(O)c(Cl)c2)cc1	17	5	-10	-12	0	/	/
CCSc1nnc(NC(=O)C2CC=CCC2C(=O)O)s1 (centres undefined)	5	27	0	87*	12	53*	-8	Scp-1 Tm shift=-5
COc1cc(/C=C/c2cccc[n+]2C)ccc1OCC(=O)Nc1ccccc1C	-8	1	0	52*	0	-3	-11
COc1cccc(NS(=O)(=O)c2ccc3c(c2)N(C(C)=O)CCO3)c1	-4	1	-1	3	-2	/	/
COCCCn1nnnc1SCC(=O)Nc1nc(C)c(C)s1	3	-3	0	52*	2	-10	-11
C[N+]1(C)CCC(=C2c3ccccc3CC(=O)c3sccc32)CC1	12	2	0	97*	5	3	-3
O=C(CSc1n[nH]c(=O)[nH]c1=O)Nc1ccc(Br)cc1Br	1	0	-2	-4	-3	/	/
O=C(COC(=O)c1cccnc1Cl)NCc1ccco1	10	1	-1	92*	0	70*	-10	Scp-1 Tm shift=-11
CC(C)CCC(C(=O)NC(C)c1ccccc1)C(=O)NC(C)c1ccccc1 (centres undefined)	9	22	52*	92*	10	57*	-21	Scp-1 Tm shift=-29
CCOC(=O)c1cc2c(=Cc3ccc(N(C)C)cc3)c3ccccc3n2[n+]1C	-36	10	29	17	10	/	/
C[C@H]1CN([C@@H](C)CO)C(=O)CCCn2nncc2CO[C@H]1CN(C)S(=O)(=O)c1ccc2c(c1)OCCCO2	0	1	0	/	0	/	/
CC(=O)c1ccc(OCc2cc(C(=O)N3CC4C[C@@H]5CC3C[C@H](C4)C5)no2)cc1	4	1	0	-11	-1	/	/
O=C(Nc1nnc(SCc2c(Cl)cccc2Cl)s1)C1CC(=O)N(c2ccc3c(c2)OCCO3)C1 (centres undefined)	-1	42	4	67*	2	66*	-16	Scp-1 Tm shift=-12
Cc1nn(CSc2c(F)c(F)c(F)c(F)c2F)c(C)c1[N+](=O)[O-]	-9	3	-1	-3	0	/	/
CN(C)S(=O)(=O)c1ccc(NC(=O)Cc2ccc(S(=O)(=O)N3CCOCC3)s2)cc1	-3	17	3	55*	4	58*	-12	Scp-1 Tm shift=5
Cn1c(SCC(=O)O)nc2sc3c(c2c1=O)CCC3	-1	0	-3	1	1	/	/
CCOC(=O)C1(C)C(C(=O)OC)=C(c2ccc(OC)cc2)c2ccccc2N1C(=O)OC (centres undefined)	-2	3	0	96*	-3	57*	-11	Scp-1 Tm shift=-9
COc1ccc(CNC(=O)Cn2nnc3ccccc3c2=O)cc1	-22	1	-1	-2	-2	/	/
CC(=O)c1sc(C(=O)O)c(-c2ccco2)c1-c1ccco1	-4	37	0	59*	14	32*	-11	Scp-1 Tm shift=-9
O=C(N/N=C/c1ccc([N+](=O)[O-])o1)c1cc(-c2ccncc2)nc2ccccc12	-10	7	3	29	0	/	/
COc1ccc(/C=N/NC(=O)c2cccc(NC(=O)c3ccc(Cl)cc3)c2)c(OC)c1	14	15	2	83*	4	66*	-15	Scp-1 Tm shift=-15
CCC(C(=O)Nc1cccnc1Cl)c1ccccc1 (centres undefined)	-2	0	-3	4	-2	/	/
COC(=O)CN(C)C(=O)c1ccccc1OC1CCN(S(C)(=O)=O)CC1	1	1	1	-8	1	/	/
CC(C(=O)Nc1ccc2c(c1)OCCO2)N(C)CC(=O)Nc1ccccc1Br (centres undefined)	7	0	-3	-5	-4	/	/
O=C1CC(c2ccc(S(=O)(=O)Nc3cc(C(F)(F)F)cc(C(F)(F)F)c3)cc2)CN1 (centres undefined)	0	-1	2	-4	-3	-5	-8
SMILES	SUMO1-SIM PPI	DNMT1 inh	LMPTP block	Scp1 inh	STEP block	Scp1 confirm	Scp-1 MG ctr	others
O=C(O)c1ccc(-n2c(-c3cc(-c4ccco4)[nH]n3)n[nH]c2=S)cc1	27	43	-2	67*	6	69*	-8	Scp-1 Tm shift=-6
O=C(Nc1ccccc1O)c1ccc2c(c1)C(=O)N(Cc1ccco1)C2=O	-4	4	17	68*	6	59*	-14	Scp-1 Tm shift=4
COc1ccc(C(C)=O)cc1Cn1c(C)c(C(=O)NCc2cccc(C)c2)sc1=O	15	0	0	/	1	/	/
O=C(O)C1CC=CCC1C(=O)N1CCc2ccccc21 (centres undefined)	-2	33	1	52*	5	49*	0	Scp-1 Tm shift=0
COc1ccc(NC(=O)CSc2sc3c(O)cc(=O)[nH]c3c2C#N)c(OC)c1	18	24	56*	64*	21	68*	-9	Scp-1 Tm shift=7.8*
COc1ccc(C(=O)CSc2nnc(-c3ccco3)n2C)cc1	1	-2	-1	0	2	/	/
N=C1/C(=C\c2ccc(OC(=O)c3ccc(F)cc3)cc2)C(=O)N=C2SC(N3CCOCC3)=NN12	-3	8	1	66*	2	56*	-2	Scp-1 Tm shift=1
Cc1cc(Br)cc2c1N(C)C(=O)C2(c1ccc(O)cc1)c1ccc(O)cc1	10	-18	2	-3	-5	/	/
CCCCCCOc1ccc(/C(N)=N/O)cc1	4	0	-1	-4	6	/	/
CC(C)C[C@H]1CN(CCCC[C@H]2CNC(=O)C(=O)N2CCc2ccccc2)C(=O)C(=O)N1Cc1ccccc1	0	/	-2	/	/	/	/
CCN(C(=O)CSc1nnc(-c2c[nH]c3ccccc23)n1C1CC1)C1CCS(=O)(=O)C1 (centres undefined)	0	1	-1	-8	-1	/	/
O=C(c1ccc(OC2CCN(CCc3ccccc3)CC2)cc1)N1CCC[C@H]1CO	4	-2	1	1	-1	/	/
